Assay results reported in ChEMBL document CHEMBL2407089, “Microwave-assisted synthesis of some new pyrazolopyridines and their antioxidant, antitumor and antimicrobial activities” (Eur J Med Chem, 2013).
Converted amounts (≈) assume the structure as drawn. The source made the active and inactive calls. The rule behind the calls is not given here.

Assays:
[1] = system: HepG2; assay: Cytotoxicity against human HepG2 cells by SRB assay; assay type: functional, cell-based
[2] = system: Enterobacter cloacae; assay: Antimicrobial activity against Enterobacter cloaca assessed as diameter of inhibition zone at 10 mg/ml after 24 hrs by cut-plug method; assay type: functional; conditions: read-out: DIZ
In short: (§1)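 Bacteria were maintained on nutrient agar and fungi on Sabouraud agar slopes. Testing used the cut-plug technique on nutrient agar, incubated at 30°C for 24 h, and inhibition zone diameters were measured in mm.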

[3] = system: Radical scavenging activity; assay: Antioxidant activity assessed as DPPH free radical scavenging activity at 50 ug after 30 mins by spectrophotometry; assay type: functional
In short: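 Each sample (50 μg) dissolved in 1 ml DMSO; 250 μl added to 1 ml DPPH in DMSO (6 mg/50 ml), brought to 3 ml with DMSO. DMSO served as control. Vortexed, kept 30 min in the dark at room temperature, and absorbance read at 517 nm. Scavenging % = [1 − (A sample/A control)] × 100.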

[4] = system: Bacillus; assay: Antimicrobial activity against Bacillus assessed as diameter of inhibition zone at 10 mg/ml after 24 hrs by cut-plug method; assay type: functional; in short: as §1
[5] = system: Radical scavenging activity; assay: Antioxidant activity assessed as DPPH free radical scavenging activity after 30 mins by spectrophotometry; assay type: functional
In short: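 EC50, the amount giving half-maximal scavenging, was taken from serial dilutions (5–50 μg/ml) in DMSO run against DPPH in DMSO (6 mg/50 ml stock) to a 3 ml total. Incubated 30 min in the dark at room temperature, with a DMSO control and A517 read-out. Scavenging % = [1 − (A sample/A control)] × 100.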

[6] = system: Penicillium expansum; assay: Antifungal activity against Penicillium expansum assessed as diameter of inhibition zone at 10 mg/ml after 24 hrs by cut-plug method; assay type: functional; conditions: for zone of inhibition at 10000 µg/mL: read-out: DIZ; in short: as §1
[7] = system: Fusarium oxysporum; assay: Antifungal activity against Fusarium oxysporum assessed as diameter of inhibition zone at 10 mg/ml after 24 hrs by cut-plug method; assay type: functional; in short: as §1
[8] = system: Serratia; assay: Antimicrobial activity against Serratia assessed as diameter of inhibition zone at 10 mg/ml after 24 hrs by cut-plug method; assay type: functional; conditions: read-out: DIZ; in short: as §1
[9] = system: Escherichia coli; assay: Antimicrobial activity against Escherichia coli assessed as diameter of inhibition zone at 10 mg/ml after 24 hrs by cut-plug method; assay type: functional; conditions: read-out: DIZ; in short: as §1
[10] = system: MCF7; assay: Cytotoxicity against human MCF7 cells by SRB assay; assay type: functional, cell-based

Compound	EC50 [5]	IC50 [1]	zone of inhibition at 10000 µg/mL [2]	Activity [3]	diameter of the inhibition zone (DIZ) [4]	diameter of the inhibition zone (DIZ) [6]	diameter of the inhibition zone (DIZ) [7]	zone of inhibition at 10000 µg/mL [8]	zone of inhibition at 10000 µg/mL [9]	IC50 [10]	zone of inhibition at 10000 µg/mL ([4]; read-out: DIZ)	zone of inhibition at 10000 µg/mL [6]	zone of inhibition at 10000 µg/mL ([7]; read-out: DIZ)
COc1cccc2c1C(=O)c1c(O)c3c(c(O)c1C2=O)C[C@@](O)(C(=O)CO)C[C@@H]3O[C@H]1C[C@H](N)[C@H](O)[C@H](C)O1 [DOXORUBICIN]	–	3.1 µg/mL (≈ 5.7 µM)	–	–	–	–	–	–	–	–	–	–	–
O=C(c1ccc(Cl)cc1)c1cc2c(-c3cccnc3)nn(-c3ccccc3)c2[nH]c1=O	8.97 µg/mL (≈ 21 µM)	9 µg/mL (≈ 21.1 µM)	19 mm	63.6%	inactive	inactive	inactive	17 mm	19 mm	6.45 µg/mL (≈ 15.1 µM)	–	–	–
O=C(N[C@H](CO)[C@H](O)c1ccc([N+](=O)[O-])cc1)C(Cl)Cl [CHLORAMPHENICOL]	–	–	17 mm	–	–	–	–	25.8 mm	18 mm	–	21 mm	10 mm	12 mm
Cc1ccc(C(=O)c2cc3c(-c4cccnc4)nn(-c4ccccc4)c3[nH]c2=O)cc1	54.76 µg/mL (≈ 135 µM)	8.85 µg/mL (≈ 21.8 µM)	12.5 mm	38.9%	inactive	–	inactive	17 mm	17 mm	9.9 µg/mL (≈ 24.4 µM)	–	10 mm	–
N#Cc1cc2c(-c3cccnc3)nn(-c3ccccc3)c2[nH]c1=O	> 100 µg/mL	3.3 µg/mL (≈ 10.5 µM)	–	1.14%	–	–	–	–	–	3 µg/mL (≈ 9.57 µM)	–	–	–
CCOC(=O)c1cc2c(-c3cccnc3)nn(-c3ccccc3)c2nc1-c1cccnc1	–	3.75 µg/mL (≈ 8.9 µM)	–	inactive	–	–	–	–	–	6.9 µg/mL (≈ 16.4 µM)	–	–	–
O=C(c1ccc(F)cc1)c1cc2c(-c3cccnc3)nn(-c3ccccc3)c2[nH]c1=O	4.21 µg/mL (≈ 10.3 µM)	7.8 µg/mL (≈ 19 µM)	21 mm	72.3%	inactive	inactive	inactive	17.5 mm	15 mm	8.7 µg/mL (≈ 21.2 µM)	–	–	–
Clc1ccc(-c2cc3ncc4c(-c5cccnc5)nn(-c5ccccc5)c4n3n2)cc1	80.5 µg/mL (≈ 190 µM)	16.2 µg/mL (≈ 38.3 µM)	–	29.4%	–	–	–	–	–	14.7 µg/mL (≈ 34.8 µM)	–	–	–

Now from value to compound, other results behind:

EC50 [5]	Compound	IC50 [1]	zone of inhibition at 10000 µg/mL [2]	Activity [3]	diameter of the inhibition zone (DIZ) [4]	diameter of the inhibition zone (DIZ) [6]	diameter of the inhibition zone (DIZ) [7]	zone of inhibition at 10000 µg/mL [8]	zone of inhibition at 10000 µg/mL [9]	IC50 [10]	zone of inhibition at 10000 µg/mL ([4]; read-out: DIZ)	zone of inhibition at 10000 µg/mL [6]	zone of inhibition at 10000 µg/mL ([7]; read-out: DIZ)
92.85 µg/mL (≈ 282 µM)	N#Cc1cc2c(-c3cccnc3)nn(-c3ccccc3)c2[nH]c1=S	3.9 µg/mL (≈ 11.8 µM)	–	17%	–	–	–	–	–	2.7 µg/mL (≈ 8.2 µM)	–	–	–
3.22 µg/mL (≈ 18.3 µM)	O=C1O[C@H]([C@@H](O)CO)C(O)=C1O [ASCORBIC ACID]	–	–	82.8%	–	–	–	–	–	–	–	–	–
53.76 µg/mL (≈ 134 µM)	Cc1ccc(-c2cc3ncc4c(-c5cccnc5)nn(-c5ccccc5)c4n3n2)cc1	12.9 µg/mL (≈ 32.1 µM)	–	39.6%	–	–	–	–	–	10.5 µg/mL (≈ 26.1 µM)	–	–	–
> 100 µg/mL	c1ccc(-c2cc3ncc4c(-c5cccnc5)nn(-c5ccccc5)c4n3n2)cc1	17.3 µg/mL (≈ 44.5 µM)	–	9.47%	–	–	–	–	–	15.9 µg/mL (≈ 40.9 µM)	–	–	–
38.64 µg/mL (≈ 98.2 µM)	O=C(c1cccnc1)c1cc2c(-c3cccnc3)nn(-c3ccccc3)c2[nH]c1=O	11 µg/mL (≈ 28 µM)	11.5 mm	36%	inactive	inactive	inactive	12.5 mm	10.5 mm	10.1 µg/mL (≈ 25.7 µM)	–	–	–
